Measured values taken from publication PMC3523195 (Bioorganic & medicinal chemistry, 2011).
Marks after values point to notes of the source that are not given here.

What was measured:
[1] = test system: laccase and melanin formation in C. neoformans; settings: cited from earlier work
[2] = test system: melanized C. neoformans var. grubii; experiment: halo assay; type: cell-based, Cryptococcus neoformans var. grubii (MAT α, H99 serotype A); settings: for Halo diameter: var. grubii
Procedure, shortened: (§1)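 Paper disks (6.5 mm) were loaded from DMSO stock solutions and air-dried 3 h at RT, then placed on lawns of target cells. The medium was defined minimal agar with 1 mM L-dopa, dopamine or epinephrine to give melanized cells. Doses were 20 μg/disk test compound, or 10 μg test compound with or without 2 μg amphotericin B per disk. Plates ran 6–8 days at 30 °C, and halo diameter (mm) and clarity were recorded.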

[3] = test system: C. neoformans var. grubii; experiment: microtiter plate assay of melanization in liquid medium; type: cell-based, Cryptococcus neoformans var. grubii; settings: for Melanization of treated cells, observed visually: 10 days, 30 °C
[4] = test system: melanized C. neoformans var. gattii; experiment: halo assay; type: cell-based, Cryptococcus neoformans var. gattii (MAT α, serotype B)
Procedure, shortened: as §1

[5] = 20 μg/disk, 1 mM L-dopa, 30 °C, 6 to 8 days
[6] = 10 μg per disk, 1 mM L-dopa, 6 days
[7] = 20 μg per disk, 1 mM L-dopa in minimal medium, 6 to 8 days
[8] = 20 μg per disk, 1 mM dopamine in minimal medium, 6 to 8 days
[9] = 20 μg per disk, 1 mM epinephrine in minimal medium, 6 to 8 days

SMILES: C[C@@H](c1ncncc1F)[C@](O)(Cn1cncn1)c1ccc(F)cc1F [voriconazole]
- Inhibition of laccase and consequent melanin formation in C. neoformans [1]: inhibition of laccase and consequent melanin formation

SMILES: C[C@@H]1[C@H](O)[C@@H](C)/C=C/C=C/C=C/C=C/C=C/C=C/C=C/[C@H](O[C@@H]2O[C@H](C)[C@@H](O)[C@H](N)[C@@H]2O)C[C@@H]2O[C@](O)(C[C@@H](O)C[C@@H](O)[C@H](O)CC[C@@H](O)C[C@@H](O)CC(=O)O[C@H]1C)C[C@H](O)[C@H]2C(=O)O [AMB, amphotericin B, reference compound]
- Appearance of the halo surrounding the disk ([2]; 2 μg per disk, alone, 1 mM L-dopa): clear zone of inhibition
- Appearance of the halo surrounding the disk [2, 5]: very clear zone of inhibition
- Melanization of treated cells, observed visually ([3]; 0.0625 μg/mL, 1 mM catecholamine): growth of melanized cells was observed

SMILES: CC[C@H]1CCCC[C@@]2(C[C@@H]3CC[C@@H]4[C@H](C(=O)OCCCCCCCCCCCCCCCC(=O)N(CCCN)CCCCN)[C@]5(CCC[C@@H](C)O5)NC(=[N+]34)N2)O1.[Cl-] [compound 1, ptilomycalin A]
- Appearance of the halo surrounding the disk ([2]; 10 μg per disk, alone, 1 mM L-dopa): presence of non-melanized cells on the halo surrounding the disk
- Appearance of the halo surrounding the disk [2, 5]: a halo of non-melanized cells were observed
- Interaction with AMB in halo assay ([2]; 1 10 μg combined with AMB 2 μg per disk, 1 mM L-dopa): synergizes the fungicidal activity of AMB
- Halo diameter [2, 6]: 13.5 ^b mm
- Halo diameter [2, 7]: 17 ^c mm
- Halo diameter [2, 8]: 15 ^c mm
- Halo diameter [2, 9]: 12 ^c mm
- Halo diameter [4, 6]: 9.50 ^b mm
- Halo diameter [4, 7]: 17 ^c mm
- Halo diameter [4, 8]: 18 ^c mm
- Halo diameter [4, 9]: 12 ^c mm
- Melanization of treated cells, observed visually ([3]; 0.8 μg/mL, 1 mM catecholamine (epinephrine, dopamine or L-dopa)): only non-melanized cells grew
- Melanization of treated cells ([3]; 0.8 μg/mL, after 21 days): remained non-melanized

SMILES: O=C(O)CNCP(=O)(O)O [glyphosate]
- Inhibitory activity on growth or melanization ([3]; 200 μg/mL, under the authors' conditions): no significant inhibitory activity
- Melanization of treated cells, observed visually ([3]; 200 μg/mL, 1 mM catecholamine): growth of melanized cells was observed
- Inhibition of melanization of C. neoformans [1]: reported to inhibit melanization

SMILES: Clc1ccc(COC(Cn2ccnc2)c2ccc(Cl)cc2Cl)c(Cl)c1 (stereo not drawn) [MCZ, miconazole]
- Melanization of treated cells, observed visually ([3]; 0.5 μg/mL, 1 mM catecholamine): growth of melanized cells was observed
